# Sampled rows, rich in hits. Any-hit rate of the full collection: about 2.9%.
# rRNA inh HTS – inhibitors of bacterial rRNA selective over humanized ribosomes; E. coli WT GFP vs humanized-ribosome RFP mutants, fluorescence, 24 h; active compounds read low; DMSO median 0, no signal -100; GFP signal change (wild-type ribosome), % (no concentration beside the values); actives 1.6% (n = 350,000); AID 720706;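 active = significant combined selectivity score with lowered wild-type GFP, culture density cut under 30%, mutant RFP and density less affected; inactive = any of these conditions unmet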
# Cneo AK release – Cryptococcus neoformans lysis via adenylate kinase release; C. neoformans lysis, adenylate kinase release luminescence, 4 h; normalised: neutral wells 0, clomiphene wells 100; actives 0.2% (n = 360,000); lysis activity, % at 15 µM; AID 651654;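 active = mean lysis activity across replicates of at least 80%, whatever share of replicates individually reach that level; inactive = mean lysis activity below 80%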
#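 Material: C. neoformans cells; Schedule: 4 h static compound exposure, 37 °C, read 1 h post-reagent; Measured by: adenylate kinase release luminescence; Read-out: signal increase indicating cell lysis; Controls: Clomiphene as positive lysis control.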
# PglD DTNB – blocks C. jejuni PglD acetyltransferase activity; purified PglD enzyme, DTNB colorimetric CoA detection; inhibition, % at 12.5 µM; actives 0.098% (n = 360,000); in the data active = inhibition above about 16%, passing the limit was not always enough
# FGF22 binding – FGF22 (human) thermal shift binding | activity (Tm shift, normalised), % at 9.99 µM | recombinant FGF22 thermal shift, SYPRO orange fluorescence; percent of sucrose octasulfate shift, DMSO zero | actives 1.5% (n = 340,000) | Q9HCT0;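 active = mean Tm shift, scaled 0 neutral to 100 positive control, at about 1.3% or above, every replicate too, limit read from the data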
# Target sequence (Q9HCT0 whole entry, looked up): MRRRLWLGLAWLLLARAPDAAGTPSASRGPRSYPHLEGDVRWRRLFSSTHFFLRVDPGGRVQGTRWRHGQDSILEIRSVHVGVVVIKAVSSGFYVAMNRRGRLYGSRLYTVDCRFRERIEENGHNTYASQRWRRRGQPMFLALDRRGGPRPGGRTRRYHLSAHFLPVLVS
# Vif imaging – inhibitors of HIV Vif. HEK293T cells, Vif self-association by quenched fluorescence, imaging, 24 h. inhibition, % at 7.49 µM. actives 0.35% (n = 340,000). AID 602346; in the data active = inhibition above about 50%, passing the limit was not always enough
# PGC1a acetyl inh – modulators of PGC1a acetylation. AID 651687. actives 0.17% (n = 350,000). inhibition, % at 15.6 µM. U2OS PGC1a acetylation, AlphaScreen anti-acetyl-lysine; with virally co-expressed GCN5 acetyltransferase;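 active = every replicate shows inhibition of at least 40%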
# A number is an active result; n = inactive; x = no result shown; + = active, no number.
SMILES,rRNA inh HTS,Cneo AK release,PglD DTNB,FGF22 binding,Vif imaging,PGC1a acetyl inh
CCc1ccc(N2CC(C(=O)OCC(=O)Nc3ccccc3C)CC2=O)cc1 (configuration not stated),n,n,n,n,n,n
Cc1cccc(Nc2ccc([N+](=O)[O-])cc2C(=O)O)c1,n,x,x,n,n,x
CCOCCCN1CN(Cc2ccco2)CNC1=S,n,x,x,43,n,n
CCOC(=O)c1ccccc1NC(=O)COC(=O)CN1C(=O)NC2(CCCC2)C1=O,-32,n,n,n,n,x
COC(=O)COc1ccc(S(=O)(=O)NCCC2=CCCCC2)cc1C,-21,x,x,n,x,n
CN(CC(=O)Nc1ccccc1Cl)C(=O)COC(=O)CN1C(=O)NC2(CCCC2)C1=O,n,n,n,n,n,x
CCCNC(=O)C[C@@H]1CC[C@@H]2[C@H](COc3ccc(NC(=O)c4cccc(C(F)(F)F)c4)cc3C(=O)N2C)O1,n,n,n,n,x,n
COc1ccc(C(=O)NC(=S)NCc2cccnc2)cc1Cl,-21,n,n,n,n,n
Cc1ccc(-c2nc3ccc(NS(=O)(=O)c4ccccc4)cc3[nH]2)o1,-32,n,n,n,n,n
COc1ccc(C2CC(=O)C=C(NCc3ccc4c(c3)OCO4)C2)cc1 (configuration not stated),-24,x,x,n,n,n
O=[N+]([O-])c1ccc(N2CCN(Cc3ccccc3)CC2)c2c1no[n+]2[O-],n,n,n,n,113.5,n
O=C(COC(=O)C1CCCN1C(=O)C12CC3CC(CC(C3)C1)C2)c1ccc(Br)cc1 (configuration not stated),n,n,x,44,n,n
Cc1ccccc1-c1ccc([C@@H]2[C@H]3CN(C(=O)c4cccnc4)CC(=O)N3[C@H]2CO)cc1,n,x,x,x,x,x
Cc1[nH]c2ccc(C(C)C)cc2c1CC(=O)O,n,n,n,n,x,76
C=CCc1cccc2cc(C(=O)Nc3ccccc3C(=O)O)c(=O)oc12,n,x,x,43,n,n
CC1(C(=O)NS(=O)(=O)c2cccc(F)c2)CCN1C(=O)c1ccccc1CCc1ccccc1 (configuration not stated),n,n,n,n,n,n
COC(=O)/C(=C\Nc1ccc(Oc2ccccc2OC(C)C)nc1)NC(=O)c1ccccc1,x,n,x,n,x,n
Cc1cccc(NC(=O)c2n[nH]c([N+](=O)[O-])c2Br)c1C,-29.0,n,n,n,n,n
Nc1ccc2c(c1)C(=O)C(=O)c1ccccc1-2,x,x,x,x,n,107
O=C(C[C@H]1CC[C@H]2[C@@H](COC[C@H](O)CN2C(=O)Nc2ccccc2)O1)NCCCN1CCOCC1,n,n,n,n,x,n
COc1c(OC(C)=O)ccc(/C=N\NC(=O)c2ccc(Br)cc2)c1[N+](=O)[O-],n,n,n,45,n,n
COc1cc(C2c3cc4c(cc3C(O)C3COCC23)OCO4)cc(OC)c1OC (configuration not stated),n,n,n,n,n,n
O=C(NCCO)C(c1ccccc1)c1ccccc1,x,n,n,x,n,n
Cc1cc(/C=C2\NC(=S)N(C)C2=O)ccc1N1CCCC1,x,n,n,n,+,n
CC1CCCC(NC(=O)COC(=O)C2=COCCO2)C1C (configuration not stated),n,n,n,44,n,n
SMILES,rRNA inh HTS,Cneo AK release,PglD DTNB,FGF22 binding,Vif imaging,PGC1a acetyl inh
O=C(C[C@H]1CC[C@@H]2[C@H](COC[C@@H](O)CN2C(=O)Nc2ccc(F)cc2)O1)NC1CCC1,n,n,n,n,x,n
Cc1ccc2c(c1)-c1c(ssc1=S)C(C)(C)N2C(=O)CSC1=NCCS1,-26,n,n,n,x,n
CCNC(=O)Nc1ccc2c(c1)C(=O)N(C)[C@H]1CC[C@@H](CC(=O)NCC3CCCCC3)O[C@H]1CO2,n,n,n,n,x,n
CCNC(=O)C[C@H]1CC[C@H]2[C@H](COc3ccc(NC(=O)Nc4cccc(F)c4)cc3C(=O)N2C)O1,n,n,n,n,x,n
O=C(CSc1nc2ccccc2[nH]1)Nc1ccc(F)c(F)c1,x,n,n,x,n,n
O=C(C[C@H]1C[C@H]2c3cc(NC(=O)C4CCC4)ccc3O[C@H]2[C@H](CO)O1)NCc1ccccc1F,n,n,n,n,x,n
CNC[C@H]1OCCCC[C@@H](C)Oc2ccc(NC(=O)Nc3ccc(C(F)(F)F)cc3)cc2C(=O)N([C@@H](C)CO)C[C@H]1C,n,n,n,n,x,n
CCC(=O)N1CCC2(CC1)CN(S(=O)(=O)c1ccccc1)[C@H](CO)c1[nH]c3cc(OC)ccc3c12,n,x,x,n,x,n
Cc1ncc([N+](=O)[O-])n1CC(=O)Nc1ccccc1,n,x,x,43,n,n
CN1CCC=C(C(=O)N2c3ccccc3Sc3ccc(Cl)cc32)C1,-22.0,x,x,n,n,n
CCc1ccc(C(=O)NC(=S)NCc2cccnc2)cc1,n,87,n,n,n,x
Cc1cn(Cc2ccccc2)c(=O)[nH]c1=O,x,n,n,x,n,n
COc1cccc2sc(N(CCCN(C)C)C(=O)c3ccc(S(=O)(=O)N4CCc5ccccc5C4)cc3)nc12,n,n,n,n,x,x
Cc1nnc2ccc(-c3ccc(NS(=O)(=O)c4ccccc4F)cc3)nn12,n,x,x,n,n,x
CCOc1ccc(NC(=O)CNC(=O)c2nn(-c3ccc(OC)c(OC)c3)c(=O)c3ccccc23)cc1,n,n,n,n,n,x
S=C(c1ccc(Br)cc1)N1CCN(Cc2ccccc2)CC1,-22,n,n,n,x,n
OCCC1CN(Cc2cnn(-c3ccc(F)cc3)c2)CCN1Cc1ccsc1 (configuration not stated),n,x,x,n,n,x
COc1ccccc1CNC(=O)CSc1ccc(-c2cccs2)nn1,-25.3,x,x,n,n,x
CC(C)NC(=O)N(C)C[C@H]1Oc2c(cccc2[N+](=O)[O-])C(=O)N(C)C[C@@H]1C,n,x,x,x,x,x
CCn1cc([N+](=O)[O-])c(C(=O)NCc2ccc3c(c2)OCO3)n1,n,n,n,n,n,42
O=C(Nc1ccon1)c1cc(-c2ccccc2)nc2ccccc12,x,n,n,x,n,n
COc1ccc(S(=O)(=O)N2CCN(Cc3c[nH]c4ccccc34)CC2)cc1,x,n,n,x,n,n
C/C=C/c1ccc([C@H]2[C@@H](CO)N(S(C)(=O)=O)C23CN(C(=O)CC)C3)cc1,n,x,x,n,x,n
COc1ccc(C2(c3ccc(OC)cc3)NC(=O)N(CC(=O)NC3(C#N)CCCC3)C2=O)cc1,n,n,n,n,n,x
CCCNC(=O)C[C@@H]1C[C@@H]2c3cc(NC(=O)CC4CC4)ccc3O[C@@H]2[C@@H](CO)O1,n,n,n,n,x,n
CCCN(Cc1ccccc1)C(=S)NC(=O)c1ccccc1[N+](=O)[O-],-51,x,x,n,n,n
CCOC(=O)Cn1nnc(-c2ccc([N+](=O)[O-])cc2)n1,n,x,x,n,n,n
Cc1ccc(C(=O)COC(=O)CNC(=O)c2ccc(Br)o2)cc1[N+](=O)[O-],x,n,n,n,n,n
